Results from ChEMBL document CHEMBL1147980, “Nicotinic acid receptor agonists differentially activate downstream effectors” (J Biol Chem, 2007).
pEC50: −log10 of the molar value. Calls of active or inactive are those of the source. The rule behind the calls is not given here.

Key:
Adipocyte = test: Inhibition of isoproterenol-induced lipolysis in human subcutaneous adipocytes after 5 hrs
Rattus norvegicus = test: Reduction of free fatty acid level in po dosed Sprague-Dawley rat plasma relative to baseline; type: functional; parameters: scale not given: the % may be the effect or the level left
Outline: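 Male Sprague-Dawley rats, 7-10 weeks (~350 g), jugular vein cannulated, fasted 16 hr. Baseline blood drawn, then oral vehicle (PBS, 5% HPBCD or 0.5% methylcellulose) or drug at 2 ml/kg. Blood sampled via cannula at set times; serum NEFA assayed by NEFA-C kit, A550. Expressed as % baseline FFA, four or more independent experiments.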

Mus musculus [1] = test: Induction of flushing response in ip dosed C57/BL6 mouse; type: organism-based, C57Bl/6; settings: in vivo
Outline: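 Male C57Bl/6 mice, 8-10 weeks, anesthetized with Nembutal i.p. (80 mg/10 ml/kg). Laser Doppler perfusion imaging centred on the ventral right ear. After a 3 min baseline, vehicle or agonist is given i.p. (5 ml/kg) and readings continue about 15 min. Output is % change from pre-injection baseline, 3-26 animals per group.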

Mus musculus [2] = test: Reduction of free fatty acid level in ip dosed C57/BL6 mouse plasma after 10 mins; type: functional, organism-based; settings: C57Bl/6
Outline: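 Male C57Bl/6 mice, 8-10 weeks (~25 g), fasted 16 hr, dosed i.p. with compound in PBS or PBS vehicle (5 ml/kg). Killed after 10 min; cardiac blood taken and serum obtained by centrifugation at 4°C. NEFA measured colorimetrically with the NEFA-C two-reagent kit, 37°C incubations, A550. Three or more experiments in triplicate; one-way ANOVA with Bonferroni.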

Mus musculus [3] = test: Inhibition of nicotinic acid induced flushing response in ip dosed C57/BL6 mouse; type: functional, organism-based; settings: C57Bl/6
Outline: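 Laser Doppler ear flushing in anesthetized male C57Bl/6 mice. Vehicle or competing agonist is given i.p. together with Nembutal, 10 min before baseline. After a 3 min baseline, nicotinic acid 30 mg/kg i.p. is injected. Response is % change from pre-nicotinic acid baseline, 5 or 11 animals per group.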

SMILES	pEC50 (Adipocyte)	Activity (Rattus norvegicus) [%]	Activity (Mus musculus [1])	Activity (Mus musculus [2])	Activity (Mus musculus [3])
Cc1cc(C(=O)O)on1	5.28	75	Toxic	–	–
O=C(O)c1cc(Cc2cccc(Br)c2)[nH]n1	3.99	75	Non-toxic	Dose-dependent effect	–
Cc1cc(C(=O)O)n[nH]1	5.85	75	Toxic	Dose-dependent effect	–
O=C(O)c1cc(Cc2cccc(F)c2)[nH]n1	4.49	75	Non-toxic	Dose-dependent effect	–
O=C(O)c1cccnc1 [NIACIN]	6.05	–	Toxic	–	–
CC(C)c1cc(C(=O)O)n[nH]1	–	75	Non-toxic	Dose-dependent effect	–
O=C(O)c1cc(Cc2cccc(Cl)c2)n[nH]1	4.14	75	–	Dose-dependent effect	Active
O=C(O)c1cc(Cc2cccc(Cl)c2)[nH]n1	–	–	Non-toxic	–	–
